Measurements taken from ChEMBL document CHEMBL1155078, “From phenothiazine to 3-phenyl-1,4-benzothiazine derivatives as inhibitors of the Staphylococcus aureus NorA multidrug efflux pump” (J Med Chem, 2008).
≈ marks a conversion by molar mass, not a printed value. Calls of active or inactive are those of the source. No cut-off for these calls is given here.

Columns and labels:
Staphylococcus aureus [1] = assay: Antibacterial activity against wild type Staphylococcus aureus ATCC 25923 by microdilution technique; format: functional
Procedure, shortened: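 MICs determined in duplicate by broth microdilution following CLSI guidelines.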

[2] = target: T1, Quinolone resistance protein NorA (Staphylococcus aureus) (UniProt P0A0J7); assay: Inhibition of NorA in Staphylococcus aureus ATCC 25923 assessed as fold reduction of ciprofloxacin MIC at 25 ug/mL by microdilution technique
T1 sequence (whole entry): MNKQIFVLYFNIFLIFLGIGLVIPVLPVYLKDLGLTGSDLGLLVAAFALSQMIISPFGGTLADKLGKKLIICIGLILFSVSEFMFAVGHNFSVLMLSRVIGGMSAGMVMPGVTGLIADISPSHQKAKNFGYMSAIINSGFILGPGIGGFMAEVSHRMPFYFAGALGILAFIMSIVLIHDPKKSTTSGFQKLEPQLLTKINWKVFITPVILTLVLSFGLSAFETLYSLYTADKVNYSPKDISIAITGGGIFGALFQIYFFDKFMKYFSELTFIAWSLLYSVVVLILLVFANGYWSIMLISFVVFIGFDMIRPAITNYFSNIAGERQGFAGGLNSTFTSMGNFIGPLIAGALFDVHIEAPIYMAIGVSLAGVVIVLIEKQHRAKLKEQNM
Procedure, shortened: (§1)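 Ciprofloxacin MICs were measured in duplicate by broth microdilution following CLSI guidelines. They were determined alone and with scalar dilutions of freshly prepared test compound, which was added at the fixed concentration stated in the line. The result is the fold decrease in the ciprofloxacin MIC when compound is present.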

[3] = target: T1, Quinolone resistance protein NorA (Staphylococcus aureus); assay: Inhibition of NorA overexpressing Staphylococcus aureus K2378 assessed as fold reduction of ciprofloxacin MIC at 25 ug/mL by microdilution technique; procedure, shortened: as §1
[4] = target: T1, Quinolone resistance protein NorA (Staphylococcus aureus); assay: Inhibition of NorA deficient Staphylococcus aureus K1902 assessed as fold reduction of ciprofloxacin MIC at 25 ug/mL by microdilution technique
[5] = target: T1, Quinolone resistance protein NorA (Staphylococcus aureus); assay: Inhibition of NorA pump-mediated ethidium bromide efflux in Staphylococcus aureus K1199B at 50 uM by fluorimetric analysis
Procedure, shortened: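 Loss of ethidium bromide from norA-overexpressing S. aureus SA-1199B measured fluorometrically with test agent at 50 µM. Run in duplicate; read-out is the mean total efflux over a 5 min time course.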

Staphylococcus aureus [6] = assay: Antibacterial activity against Staphylococcus aureus K1199B at 50 uM by microdilution technique; format: functional, organism-based
[7] = Lipophilicity, log P of the compound; format: physicochemical; conditions: octanol/water
Staphylococcus aureus [8] = assay: Antibacterial activity against norA expressing Staphylococcus aureus K1902 by microdilution technique
Staphylococcus aureus [9] = assay: Antibacterial activity against norA deficient Staphylococcus aureus K2378 by microdilution technique
Staphylococcus aureus [10] = assay: microbe, parasite or virus in culture; conditions: ATCC 25923
[11] = target: T1, Quinolone resistance protein NorA (Staphylococcus aureus); assay: Inhibition of NorA overexpressing Staphylococcus aureus K2378 assessed as fold reduction of ciprofloxacin MIC at 6.25 ug/mL by microdilution technique; procedure, shortened: as §1
[12] = target: T1, Quinolone resistance protein NorA (Staphylococcus aureus); assay: Inhibition of NorA overexpressing Staphylococcus aureus K2378 assessed as fold reduction of ciprofloxacin MIC at 12.5 ug/mL by microdilution technique; procedure, shortened: as §1
[13] = target: T1, Quinolone resistance protein NorA (Staphylococcus aureus); assay: Inhibition of NorA deficient Staphylococcus aureus K1902 assessed as fold reduction of ciprofloxacin MIC at 12.5 ug/mL by microdilution technique

With `COc1cccc(C2=Nc3ccccc3SC2)c1` the MIC (Staphylococcus aureus [1]) was 64 µg/mL (≈ 251 µM), the fold change (FC) [2] was 4 and the fold change (FC) [3] was 8.
In the case of `Clc1ccc(C2=Nc3ccccc3SC2)cc1`, the MIC (Staphylococcus aureus [1]) is reported as 64 µg/mL (≈ 246 µM), the fold change (FC) [2] is reported as 4 and the fold change (FC) [3] is reported as 4. The fold change (FC) [4] was 4.
With `COc1ccccc1C1=Nc2ccccc2SC1` the MIC (Staphylococcus aureus [1]) was 64 µg/mL (≈ 251 µM), the inhibition [5] was 0% and the Activity (Staphylococcus aureus [6]) was “inactive”. It also gave a logP [7] of 2.9, a fold change (FC) [2] of 4 and a fold change (FC) [3] of 8.
With `CCCOc1ccc(C2=CSc3ccccc3N2C)cc1` the MIC (Staphylococcus aureus [1]) was greater than 512 µg/mL, the inhibition [5] was 0% and the Activity (Staphylococcus aureus [6]) was “inactive”. The fold change (FC) [3] was 4.
For `CCCOc1ccc(C2=Nc3ccccc3SC2)cc1`, the MIC (Staphylococcus aureus [1]) was 128 µg/mL (≈ 452 µM), the inhibition [5] was 84.7% and the Activity (Staphylococcus aureus [6]) was “inactive”. It also gave a logP [7] of 4, a fold change (FC) [2] greater than 8 and a fold change (FC) [3] of 4.
With `O=C(O)c1cn(C2CC2)c2cc(N3CCNCC3)c(F)cc2c1=O` [CIPROFLOXACIN] the MIC (Staphylococcus aureus [8]) was 0.12 µg/mL (≈ 0.362 µM), the MIC (Staphylococcus aureus [9]) was 2 µg/mL (≈ 6.04 µM) and the MIC (Staphylococcus aureus [10]) was 0.5 µg/mL (≈ 1.51 µM).
With `O=S1(=O)C=C(c2ccccc2)Nc2ccccc21` the MIC (Staphylococcus aureus [1]) was 128 µg/mL (≈ 497 µM), the fold change (FC) [2] was 2 and the fold change (FC) [3] was 2.
For `COc1cc(C2=Nc3ccccc3SC2)cc(OC)c1OC`, the MIC (Staphylococcus aureus [1]) was 32 µg/mL (≈ 101 µM), the inhibition [5] was 23.6% and the Activity (Staphylococcus aureus [6]) was “inactive”. It also gave a fold change (FC) [2] of 4, a fold change (FC) [11] of 2 and a fold change (FC) [12] of 4. It also gave a fold change (FC) [3] of 16.
With `O=[N+]([O-])c1ccc(C2=Nc3cc(C(F)(F)F)ccc3SC2)cc1` the MIC (Staphylococcus aureus [1]) was 32 µg/mL (≈ 94.6 µM), the inhibition [5] was 69.7% and the Activity (Staphylococcus aureus [6]) was “inactive”. The logP [7] was 3.9, the fold change (FC) [2] was greater than 8 and the fold change (FC) [11] was 8. The fold change (FC) [12] was 16, the fold change (FC) [3] was greater than 32 and the fold change (FC) [4] was 2. For the same compound, the fold change (FC) [13] was 2.
With `COc1ccc(C2=Nc3ccccc3SC2)cc1` the MIC (Staphylococcus aureus [1]) was greater than 512 µg/mL, the inhibition [5] was 19.5% and the Activity (Staphylococcus aureus [6]) was “inactive”. For the same compound, the logP [7] was 3.1, the fold change (FC) [2] was greater than 8 and the fold change (FC) [11] was 2. The fold change (FC) [12] was 4 and the fold change (FC) [3] was 16.
`O=S1(=O)C=C(c2ccc(Cl)cc2)Nc2ccccc21` gave an MIC (Staphylococcus aureus [1]) of 128 µg/mL (≈ 439 µM), a fold change (FC) [2] of 4 and a fold change (FC) [3] of 2.
With `COc1ccc(C2CSc3ccccc3N2)cc1` (configuration not stated) the MIC (Staphylococcus aureus [1]) was greater than 128 µg/mL, the inhibition [5] was 10.4% and the Activity (Staphylococcus aureus [6]) was “inactive”. For the same compound, the fold change (FC) [2] was 2, the fold change (FC) [11] was 4 and the fold change (FC) [12] was 4. It also gave a fold change (FC) [3] of 8.
For `O=[N+]([O-])c1ccc(C2=Nc3ccccc3SC2)cc1`, the MIC (Staphylococcus aureus [1]) was greater than 128 µg/mL, the inhibition [5] was 19.6% and the Activity (Staphylococcus aureus [6]) was “inactive”. It also gave a fold change (FC) [2] of 2 and a fold change (FC) [3] of 2.
For `c1ccc(C2=Nc3ccccc3SC2)cc1`, the MIC (Staphylococcus aureus [1]) was greater than 512 µg/mL, the inhibition [5] was 0% and the Activity (Staphylococcus aureus [6]) was “inactive”. It also gave a logP [7] of 3 and a fold change (FC) [2] of 8.
For `FC(F)(F)c1ccc2c(c1)N=C(c1ccccc1)CS2`, the MIC (Staphylococcus aureus [1]) was 32 µg/mL (≈ 109 µM), the inhibition [5] was 8.4% and the Activity (Staphylococcus aureus [6]) was “inactive”. It also gave a fold change (FC) [2] of 2, a fold change (FC) [11] of 4 and a fold change (FC) [12] of 16. For the same compound, the fold change (FC) [3] was 16.
`COc1ccc(C2=Nc3cc(C(F)(F)F)ccc3SC2)cc1` showed an MIC (Staphylococcus aureus [1]) of 64 µg/mL (≈ 198 µM), a fold change (FC) [2] of 2 and a fold change (FC) [3] of 8.
In the case of `CSc1ccc(C2CSc3ccccc3N2)cc1` (configuration not stated), the MIC (Staphylococcus aureus [1]) is reported as greater than 128 µg/mL, the inhibition [5] is reported as 28.2% and the Activity (Staphylococcus aureus [6]) is reported as “inactive”. It also gave a logP [7] of 4.5, a fold change (FC) [2] greater than 8 and a fold change (FC) [11] of 8. For the same compound, the fold change (FC) [12] was 8 and the fold change (FC) [3] was 16.
Compound `Cc1ccc(C2=Nc3ccccc3SC2)cc1` has an MIC (Staphylococcus aureus [1]) of 64 µg/mL (≈ 267 µM), a fold change (FC) [2] of 4 and a fold change (FC) [4] of 8.
With `CC(C)CCOc1ccc(C2=Nc3ccccc3SC2)cc1` the MIC (Staphylococcus aureus [1]) was greater than 128 µg/mL, the inhibition [5] was 16.9% and the Activity (Staphylococcus aureus [6]) was “inactive”. The fold change (FC) [2] was 4 and the fold change (FC) [3] was 2.
Compound `COC(=O)[C@H]1[C@H]2C[C@@H]3c4[nH]c5cc(OC)ccc5c4CCN3C[C@H]2C[C@@H](OC(=O)c2cc(OC)c(OC)c(OC)c2)[C@@H]1OC` [RESERPINE] has an MIC (Staphylococcus aureus [1]) of 128 µg/mL (≈ 210 µM), a logP [7] of 4 and a fold change (FC) [2] of 2. It also gave a fold change (FC) [3] of 4 and a fold change (FC) [4] of 2.
For `COc1ccc(C2=Nc3ccccc3SC2)cc1OC`, the MIC (Staphylococcus aureus [1]) was 128 µg/mL (≈ 449 µM), the inhibition [5] was 22.8% and the Activity (Staphylococcus aureus [6]) was “inactive”. For the same compound, the fold change (FC) [2] was 4, the fold change (FC) [11] was 2 and the fold change (FC) [12] was 4. For the same compound, the fold change (FC) [3] was 16 and the fold change (FC) [4] was 2.
For `CN(C)CCCN1c2ccccc2Sc2ccc(Cl)cc21` [CHLORPROMAZINE], the MIC (Staphylococcus aureus [1]) was 128 µg/mL (≈ 401 µM), the inhibition [5] was 81% and the logP [7] was 5.2. The fold change (FC) [3] was 8 and the fold change (FC) [4] was greater than 4.
For `Fc1ccc(C2=Nc3ccccc3SC2)cc1`, the MIC (Staphylococcus aureus [1]) was 64 µg/mL (≈ 263 µM), the inhibition [5] was 0% and the Activity (Staphylococcus aureus [6]) was “inactive”. For the same compound, the logP [7] was 3.2, the fold change (FC) [2] was 4 and the fold change (FC) [11] was 2. For the same compound, the fold change (FC) [12] was 2, the fold change (FC) [3] was 16 and the fold change (FC) [4] was 2.
